The text below walks through data of ChEMBL document CHEMBL1138117, “Hybrid antibacterials. DNA polymerase-topoisomerase inhibitors” (J Med Chem, 2006).

The subject of one experiment is Escherichia coli. The experiment in a line: Antibacterial activity against Escherichia coli J53. It is filed as functional.
Experiment [1] deals with Staphylococcus aureus. Briefly: Antibacterial activity against methicillin resistant Staphylococcus aureus MRSA 1094. In kind it is functional.
The subject of experiment [2] is Enterococcus faecium. The experiment in a line: Antibacterial activity against Enterococcus faecium 19434. It is filed as functional.
In a further experiment the test system is Mus musculus. The experiment in a line: Effect on survival of mice after ip infection with Staphylococcus aureus Smith. It is filed as functional. The procedure, abridged: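 Male Swiss-Webster mice (20–24 g) were given 10⁸ CFU of log-phase S. aureus Smith ip, grown in LB at 37 °C and washed in cold broth. A single iv tail-vein dose was given in DCP vehicle (10% DMA, 10% Cremophor EL in PBS, pH 9.5; 5 mL/kg) 15 min post-infection. Survival was scored at 72 h and ED50 derived.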

The test system of a further experiment is Bacillus subtilis. The experiment in a line: Antibacterial activity against Bacillus subtilis BD54. It is filed as functional.
The subject of experiment [3] is Enterococcus faecium. Briefly: Antibacterial activity against Vancomycin resistant Enterococcus faecium VRE 700802. It is filed as functional.
Another experiment concerns Enterococcus faecalis. The experiment in a line: Antibacterial activity against Enterococcus faecalis 29212. In kind it is functional.
Experiment [4] deals with DNA polymerase III PolC-type (Bacillus subtilis (strain 168), UniProt P13267). The experiment in a line: Binding affinity to Bacillus subtilis DNA polymerase3C. As to conditions: read-out: Ki. The procedure, abridged:
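Homogeneous recombinant B. subtilis pol IIIC was assayed in 96-well format on activated calf thymus DNA. Apparent Ki values were determined in a truncated assay lacking the competitor dGTP.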

Experiment [5] concerns Staphylococcus aureus. The experiment in a line: Antibacterial activity against Staphylococcus aureus 25293. In kind it is functional.
The subject of experiment [6] is Staphylococcus aureus. The experiment in a line: Antibacterial activity against Staphylococcus aureus smith. In kind it is functional.

Converted amounts (≈) assume the structure as drawn.

Sequence of DNA polymerase III PolC-type (P13267 whole entry, the tested form may be a part): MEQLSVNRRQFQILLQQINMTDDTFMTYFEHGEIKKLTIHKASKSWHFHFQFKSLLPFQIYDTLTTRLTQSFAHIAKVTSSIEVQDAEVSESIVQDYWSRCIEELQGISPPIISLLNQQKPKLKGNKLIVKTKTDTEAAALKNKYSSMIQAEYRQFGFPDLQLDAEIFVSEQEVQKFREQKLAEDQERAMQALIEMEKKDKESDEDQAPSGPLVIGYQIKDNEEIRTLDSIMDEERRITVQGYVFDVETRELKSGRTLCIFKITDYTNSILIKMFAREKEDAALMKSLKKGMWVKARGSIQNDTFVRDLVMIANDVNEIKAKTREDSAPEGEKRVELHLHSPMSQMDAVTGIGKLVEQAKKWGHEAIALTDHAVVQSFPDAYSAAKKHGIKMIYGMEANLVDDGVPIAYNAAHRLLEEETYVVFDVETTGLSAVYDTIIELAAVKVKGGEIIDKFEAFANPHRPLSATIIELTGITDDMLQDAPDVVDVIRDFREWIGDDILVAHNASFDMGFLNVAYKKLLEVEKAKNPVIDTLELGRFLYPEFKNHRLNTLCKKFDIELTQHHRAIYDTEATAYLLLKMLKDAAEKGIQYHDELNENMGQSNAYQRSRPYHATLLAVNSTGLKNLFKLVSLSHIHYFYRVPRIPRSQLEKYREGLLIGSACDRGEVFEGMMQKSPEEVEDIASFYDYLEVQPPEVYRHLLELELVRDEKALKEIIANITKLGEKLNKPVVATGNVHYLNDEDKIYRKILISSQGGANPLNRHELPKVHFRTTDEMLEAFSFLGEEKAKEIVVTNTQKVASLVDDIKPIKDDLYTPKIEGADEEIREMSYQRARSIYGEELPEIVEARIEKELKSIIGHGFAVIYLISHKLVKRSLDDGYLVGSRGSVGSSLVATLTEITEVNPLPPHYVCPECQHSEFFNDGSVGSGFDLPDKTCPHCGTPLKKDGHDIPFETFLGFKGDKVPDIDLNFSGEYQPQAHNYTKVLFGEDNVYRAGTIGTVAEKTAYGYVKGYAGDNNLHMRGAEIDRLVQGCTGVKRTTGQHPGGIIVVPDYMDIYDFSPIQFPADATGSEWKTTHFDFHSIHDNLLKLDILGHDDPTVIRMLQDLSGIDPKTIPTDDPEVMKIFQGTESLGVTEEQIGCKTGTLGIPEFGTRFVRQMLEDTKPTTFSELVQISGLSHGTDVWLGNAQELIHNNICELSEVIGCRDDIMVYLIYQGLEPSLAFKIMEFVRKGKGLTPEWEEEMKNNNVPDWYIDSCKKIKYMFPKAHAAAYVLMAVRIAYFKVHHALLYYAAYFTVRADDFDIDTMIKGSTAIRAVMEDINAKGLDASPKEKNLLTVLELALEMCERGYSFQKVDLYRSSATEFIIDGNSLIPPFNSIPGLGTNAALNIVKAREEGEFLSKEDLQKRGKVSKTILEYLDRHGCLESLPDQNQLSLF

For the molecule `CCc1cc(Nc2cc(=O)n(CCCCN3CCN(c4c(F)cc5c(=O)c(C(=O)O)cn(C6CC6)c5c4F)CC3CO)c(=O)[nH]2)ccc1C` (configuration not stated), the MIC in the experiment on Escherichia coli is over 40 µg/mL; against Staphylococcus aureus [1], 5 µg/mL (≈ 7.37 µM); against Enterococcus faecium [2], 2.5 µg/mL (≈ 3.68 µM); against Bacillus subtilis, 0.625 µg/mL (≈ 0.921 µM); in the experiment with Enterococcus faecium [3], 2.5 µg/mL (≈ 3.68 µM); in the experiment on Enterococcus faecalis, 2.5 µg/mL (≈ 3.68 µM). In the experiment with Mus musculus, this molecule came in with an ED50 of 35 mg/kg.
For the molecule `CCc1cc(Nc2cc(=O)n(CCCCN3CCN(c4cc5c(cc4F)c(=O)c(C(=O)O)cn5-c4ccc(F)cc4F)CC3)c(=O)[nH]2)ccc1C`, the MIC is over 40 µg/mL in the experiment with Escherichia coli; 1.25 µg/mL (≈ 1.78 µM) against Enterococcus faecium [2]; 0.313 µg/mL (≈ 0.445 µM) with Bacillus subtilis; 1.25 µg/mL (≈ 1.78 µM) in the experiment on Enterococcus faecium [3]; 1.25 µg/mL (≈ 1.78 µM) against Enterococcus faecalis. This molecule also registered an ED50 with Mus musculus of 27 mg/kg.
As to `CCc1cc(Nc2cc(=O)n(CCCCN3CCN(c4cc5c(cc4F)c(=O)c(C(=O)O)cn5-c4ccc(F)cc4)CC3)c(=O)[nH]2)ccc1C`, the MIC against Escherichia coli is over 40 µg/mL; in the experiment with Staphylococcus aureus [1], 2.5 µg/mL (≈ 3.65 µM); in the experiment on Enterococcus faecium [2] it was 1.25 µg/mL (≈ 1.83 µM); against Staphylococcus aureus [5], 1.25 µg/mL (≈ 1.83 µM); with Bacillus subtilis it was 0.156 µg/mL (≈ 0.228 µM); against Enterococcus faecium [3], 1.25 µg/mL (≈ 1.83 µM). In addition, the minimum inhibitory concentration (MIC) in the experiment on Enterococcus faecalis and with Staphylococcus aureus [6] was 0.625 µg/mL (≈ 0.913 µM) in each case. Also, in experiment [4], the Ki turned out to be 0.017 µM.
On to `CCc1cc(Nc2cc(=O)n(CCCCN3CCN(c4cc5c(cc4F)c(=O)c(C(=O)O)cn5C4CC4)C[C@H]3C)c(=O)[nH]2)ccc1C`, for which the minimal inhibitory concentration (MIC) was 2.5 µg/mL (≈ 3.88 µM) against Staphylococcus aureus [1]; 0.625 µg/mL (≈ 0.969 µM) in the experiment with Enterococcus faecium [2]; 0.313 µg/mL (≈ 0.485 µM) against Bacillus subtilis; 0.625 µg/mL (≈ 0.969 µM) in the experiment with Enterococcus faecium [3]; 0.625 µg/mL (≈ 0.969 µM) against Enterococcus faecalis. Also, in the experiment on Mus musculus, it took a dose of 20 mg/kg to reach the 50% effect level (ED50).
Turning to `CCc1cc(Nc2cc(=O)n(CCCCCN3CC4CCCN(c5cc6c(cc5F)c(=O)c(C(=O)O)cn6C5CC5)C4C3)c(=O)[nH]2)ccc1C` (configuration not stated), the minimum inhibitory concentration (MIC) in the experiment on Escherichia coli was over 80 µg/mL; against Staphylococcus aureus [1] it was over 80 µg/mL; against Enterococcus faecium [2] it was over 80 µg/mL; in the experiment with Staphylococcus aureus [5], 2.5 µg/mL (≈ 3.65 µM); against Bacillus subtilis, 1.25 µg/mL (≈ 1.83 µM); with Enterococcus faecalis, over 80 µg/mL. Also, in the experiment with Staphylococcus aureus [6], the minimum inhibitory concentration (MIC) stood at 1.25 µg/mL (≈ 1.83 µM). In [4], the inhibition constant Ki is 0.041 µM.
For `Cc1ccc(Nc2cc(=O)n(CCCCN3CCN(c4cc5c(cc4F)c(=O)c(C(=O)O)cn5C4CC4)CC3)c(=O)[nH]2)cc1C`, the MIC is over 40 µg/mL in the experiment on Escherichia coli; 5 µg/mL (≈ 8.11 µM) in the experiment with Staphylococcus aureus [1]; 2.5 µg/mL (≈ 4.05 µM) with Enterococcus faecium [2]; 1.25 µg/mL (≈ 2.03 µM) against Staphylococcus aureus [5]; 0.313 µg/mL (≈ 0.508 µM) against Bacillus subtilis; 1.25 µg/mL (≈ 2.03 µM) in the experiment on Enterococcus faecium [3]. Further, the MIC against Enterococcus faecalis was found to be 2.5 µg/mL (≈ 4.05 µM); in the experiment on Staphylococcus aureus [6], 0.625 µg/mL (≈ 1.01 µM).
Turning to `CCc1cc(Nc2cc(=O)n(CCCCCN3CC4OCCN(c5cc6c(cc5F)c(=O)c(C(=O)O)cn6C5CC5)C4C3)c(=O)[nH]2)ccc1C` (configuration not stated), the MIC was 40 µg/mL (≈ 58.2 µM) against Escherichia coli; 5 µg/mL (≈ 7.28 µM) against Staphylococcus aureus [1]; over 80 µg/mL with Enterococcus faecium [2]; 1.25 µg/mL (≈ 1.82 µM) against Staphylococcus aureus [5]; 0.625 µg/mL (≈ 0.91 µM) in the experiment on Bacillus subtilis; 10 µg/mL (≈ 14.6 µM) against Enterococcus faecium [3]. For the same molecule, the minimal inhibitory concentration (MIC) in the experiment with Enterococcus faecalis was found to be 5 µg/mL (≈ 7.28 µM); against Staphylococcus aureus [6], 0.625 µg/mL (≈ 0.91 µM). For the same molecule, in [4], the Ki stood at 0.033 µM.
Consider `CCc1cc(Nc2cc(=O)n(CCCCN3CCN(c4cc5c(cc4F)c(=O)c(C(=O)O)cn5C4CC4)CC3C)c(=O)[nH]2)ccc1C` (configuration not stated), for which the minimum inhibitory concentration (MIC) worked out at 40 µg/mL (≈ 62 µM) against Escherichia coli; 1.25 µg/mL (≈ 1.94 µM) in the experiment with Staphylococcus aureus [1]; 1.25 µg/mL (≈ 1.94 µM) against Enterococcus faecium [2]; 0.313 µg/mL (≈ 0.485 µM) in the experiment on Bacillus subtilis; 0.626 µg/mL (≈ 0.971 µM) in the experiment with Enterococcus faecium [3]; 1.25 µg/mL (≈ 1.94 µM) against Enterococcus faecalis. The inhibition constant Ki in [4] was 0.026 µM. Besides, in the experiment with Mus musculus, the ED50 was found to be 20 mg/kg.
With `CCc1cc(Nc2cc(=O)n(CCCCN3CCN(c4c(F)cc5c(=O)c(C(=O)O)cn(CC)c5c4F)CC3)c(=O)[nH]2)ccc1C`, the MIC in the experiment with Escherichia coli was over 40 µg/mL; in the experiment with Enterococcus faecium [2] it was 1.25 µg/mL (≈ 1.96 µM); in the experiment with Bacillus subtilis, 0.313 µg/mL (≈ 0.492 µM); with Enterococcus faecium [3] it was 0.625 µg/mL (≈ 0.982 µM); with Enterococcus faecalis it was 1.25 µg/mL (≈ 1.96 µM).
With `CCc1cc(Nc2cc(=O)n(CCCCN3CCN(c4cc5c(cc4F)c(=O)c(C(=O)O)cn5C4CC4)C[C@@H]3C)c(=O)[nH]2)ccc1C`, the MIC in the experiment with Escherichia coli came out at 40 µg/mL (≈ 62 µM); in the experiment on Staphylococcus aureus [1] it was 1.25 µg/mL (≈ 1.94 µM); against Enterococcus faecium [2] it was 1.25 µg/mL (≈ 1.94 µM); with Staphylococcus aureus [5], 1.25 µg/mL (≈ 1.94 µM); in the experiment on Enterococcus faecium [3], 0.625 µg/mL (≈ 0.969 µM); in the experiment on Enterococcus faecalis it was 0.625 µg/mL (≈ 0.969 µM). In the experiment on Mus musculus, this molecule had a 50% effective dose (ED50) of 30 mg/kg.
`CCc1cc(Nc2cc(=O)n(CCCCO)c(=O)[nH]2)ccc1C`: the MIC in the experiment with Escherichia coli is over 40 µg/mL; in the experiment with Staphylococcus aureus [1], 5 µg/mL (≈ 15.8 µM); in the experiment with Enterococcus faecium [2], 5 µg/mL (≈ 15.8 µM); against Staphylococcus aureus [5], 5 µg/mL (≈ 15.8 µM); against Bacillus subtilis, 1.25 µg/mL (≈ 3.94 µM); against Enterococcus faecium [3], 5 µg/mL (≈ 15.8 µM). Further, the MIC against Enterococcus faecalis and against Staphylococcus aureus [6] was 5 µg/mL (≈ 15.8 µM) each time. In addition, in experiment [4], the inhibition constant Ki was determined as 0.066 µM.

As a reminder, the MIC is the lowest concentration that inhibits growth of the organism. For orientation: ED50 means the dose that gives a 50% effect, or the effect in half of the subjects. A low value points to an effect at a small dose. What is called Ki is the equilibrium dissociation constant of an inhibitor or competing ligand from its target.
